The values below come from ChEMBL document CHEMBL1641558, “A novel series of potent and selective EP(4) receptor ligands: facile modulation of agonism and antagonism” (Bioorg Med Chem Lett, 2011).

The species entered for data set [1] is Homo sapiens. The experiment in a line: Selectivity ratio of Ki for human prostanoid IP receptor to Ki for human prostanoid EP4.
In data set [2] the target is T1, Prostaglandin E2 receptor EP4 subtype (Homo sapiens, UniProt P35408). Briefly: Antagonist activity at human prostanoid EP4 receptor expressed in HEK293 cells assessed as inhibition of PGE2-induced cAMP accumulation by scintillation proximity assay. The class given is functional, cell-based. The procedure, abridged: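 HEK293 cells expressing EP4 receptors. Antagonism is read as inhibition of PGE2-evoked rise in intracellular cAMP, reported as IC50. Agonism is read as cAMP elevation in the same cells without PGE2, reported as EC50.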
T1 sequence (P35408 whole entry): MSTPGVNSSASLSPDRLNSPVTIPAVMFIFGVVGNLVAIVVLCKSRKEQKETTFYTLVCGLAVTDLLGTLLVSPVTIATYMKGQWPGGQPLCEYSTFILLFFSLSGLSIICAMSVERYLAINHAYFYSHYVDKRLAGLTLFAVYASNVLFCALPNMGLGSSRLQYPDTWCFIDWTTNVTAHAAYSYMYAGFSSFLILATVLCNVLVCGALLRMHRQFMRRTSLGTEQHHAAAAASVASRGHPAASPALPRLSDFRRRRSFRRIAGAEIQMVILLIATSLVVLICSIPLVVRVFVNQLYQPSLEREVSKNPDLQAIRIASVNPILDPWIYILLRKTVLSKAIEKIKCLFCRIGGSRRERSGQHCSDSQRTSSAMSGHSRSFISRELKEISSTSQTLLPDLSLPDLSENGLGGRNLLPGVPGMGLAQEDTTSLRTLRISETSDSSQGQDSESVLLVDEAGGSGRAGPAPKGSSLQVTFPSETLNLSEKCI
(cAMP levels reflect the balance of adenylyl cyclase and phosphodiesterase activity.)

The species named for data set [3] is Homo sapiens. Briefly: Selectivity ratio of Ki for human prostanoid DP receptor to Ki for human prostanoid EP4.
For data set [4], the species on record is Homo sapiens. Briefly: Selectivity ratio of Ki for human prostanoid EP1 receptor to Ki for human prostanoid EP4.
Data set [5] is filed under the species Homo sapiens. The experiment in a line: Selectivity ratio of Ki for human prostanoid TP receptor to Ki for human prostanoid EP4.
Data set [6] is filed under the species Homo sapiens. Briefly: Selectivity ratio of Ki for human prostanoid FP receptor to Ki for human prostanoid EP4.
For data set [7], the species on record is Homo sapiens. Briefly: Selectivity ratio of Ki for human prostanoid EP3 receptor to Ki for human prostanoid EP4.
The species entered for data set [8] is Homo sapiens. Briefly: Selectivity ratio of Ki for human prostanoid EP2 receptor to Ki for human prostanoid EP4.
The target of data set [9] is T1, Prostaglandin E2 receptor EP4 subtype. Briefly: Displacement of [3H]PGE2 from human prostanoid EP4 receptor expressed in HEK293-EBNA cells after 60 mins by scintillation counting. The class given is cell-based. (Loss of bound radioactivity is the signal in a displacement assay; it reports binding, not function.)
Data set [10] in a line: Bioavailability in rat at 20 mg/kg, po and 5 mg/kg, iv. The class given is ADME, organism-based. Conditions: in vivo. The procedure, abridged: (§1)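 Rat pharmacokinetics with potassium salts, given 20 mg/kg orally in 0.5% methocel and 5 mg/kg intravenously in 60% PEG 200. Half-life, oral bioavailability and clearance derived from these dosings.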
Data set [11] is described as follows: Clearance in rat at 20 mg/kg, po and 5 mg/kg, iv. Format: ADME, organism-based. The conditions noted are these: in vivo. The procedure, abridged:
as §1

The nature of data set [12]: Half life in rat at 20 mg/kg, po and 5 mg/kg, iv. The class given is ADME, organism-based. Conditions: in vivo. In a few lines:
as §1

The structures appear in SMILES notation.

Take `C[C@H](NC(=O)c1cccc2ccn(Cc3cccc(Cl)c3)c12)c1ccc(C(=O)O)cc1`: the Ratio Ki in [1] is above 1000; in data set [3] it was 16; in data set [4], above 1000; in [5], above 1000; in [6], above 1000; in data set [7], above 1000. The Ratio Ki in [8] is above 1000. For the same compound, the concentration for half-maximal inhibition (IC50) in [2] was found to be 6 nM.
Consider `C[C@H](NC(=O)c1cccc2c1N(Cc1ccc(C(F)(F)F)cc1Br)CC2)c1ccc(C(=O)O)cc1`, for which the Ratio Ki in data set [1] is above 1000; in data set [3] it was 88; in data set [4] it was above 1000; in [5] it was above 1000; in data set [6], above 1000; in data set [7], above 1000. The Ratio Ki in data set [8] stood at 795. Moreover, in [2], the IC50 worked out at 4.7 nM. In data set [9], this compound yielded a Ki of 6.7 nM.
Take `C[C@H](NC(=O)c1cccc2c1N(Cc1cccnc1)CC2)c1ccc(C(=O)O)cc1`: the Ratio Ki was above 1000 in [1]; above 50 in [3]; above 1000 in data set [4]; above 1000 in data set [5]; above 1000 in [6]; above 1000 in data set [7]. Also, in data set [8], the Ratio Ki was above 127. In addition, the IC50 in data set [2] was found to be 258 nM. This compound also returned a Ki in data set [9] of 76 nM.
Take `C[C@H](NC(=O)c1cc(C(F)(F)F)cc2c1N(Cc1ccc(C(F)(F)F)cc1)CC2)c1ccc(C(=O)O)cc1`: the Ratio Ki is above 1000 in [1]; 504 in [3]; above 1000 in [4]; above 1000 in [5]; above 1000 in data set [6]; above 1000 in data set [7]. Moreover, the Ratio Ki in data set [8] came to 153. Besides, in data set [2], the IC50 was 3 nM. The compound further returned a Ki in data set [9] of 0.66 nM.
With `C[C@H](NC(=O)c1cccc2c1N(Cc1ccc(C(F)(F)F)cc1)CC2)c1ccc(-c2nn[nH]n2)cc1`, the Ratio Ki in data set [1], in data set [3], in [4], in [5], in [6] and in data set [7] was above 1000 each time. The Ratio Ki in [8] is above 1000.
On to `C[C@H](NC(=O)c1cccc2c1N(Cc1ccc(F)cc1)CC2)c1ccc(C(=O)O)cc1`, for which the Ratio Ki in data set [1] is above 1000; in [3], 907; in data set [4], above 1000; in data set [5] it was above 1000; in data set [6], above 1000; in [7], above 1000. Besides, in [8], the Ratio Ki turned out to be 488. Moreover, the IC50 in data set [2] was 6.2 nM. In [9], this compound had an inhibition constant (Ki) of 1.8 nM.
For `C[C@H](NC(=O)c1cccc2c1N(Cc1cccc(C#N)c1)CC2)c1ccc(C(=O)O)cc1`, the Ratio Ki in data set [1], in data set [3], in data set [4], in [5], in data set [6] and in data set [7] was above 1000 each time. In addition, the Ratio Ki in [8] is 582. The IC50 in data set [2] amounted to 212 nM. In data set [9], the Ki turned out to be 7.5 nM.
For `C[C@H](NC(=O)c1cccc2c1N(Cc1ccc(C#N)cc1)CC2)c1ccc(C(=O)O)cc1`, the Ratio Ki in data set [1] is above 1000; in data set [3], 916; in [4], above 1000; in data set [5], above 1000; in data set [6], above 1000; in data set [7], above 1000. Moreover, in data set [8], the Ratio Ki stood at 603. The half-maximal inhibitory concentration (IC50) in data set [2] was found to be 7.3 nM. This compound also yielded a Ki in data set [9] of 3.1 nM.
Regarding `C[C@H](NC(=O)c1cccc2c1N(Cc1ccc(C(C)(C)C)cc1)CC2)c1ccc(C(=O)O)cc1`, the Ratio Ki in data set [1] is above 1000; in data set [3] it was above 281; in data set [4], above 1000; in data set [5], above 1000; in data set [6], above 1000; in data set [7], above 1000. The Ratio Ki in data set [8] is above 692. Further, in [2], the IC50 was determined as 114 nM. In addition, the Ki in data set [9] stood at 14 nM.
Consider `C[C@H](NC(=O)c1cccc2c1N(Cc1ccc(C(F)(F)F)cc1)CC2)c1ccc(-c2nnn[nH]2)cc1`, for which, in data set [10], the bioavailability amounted to 54%. In data set [11], this compound had a clearance of 28 mL/min/kg. Also, the half-life in data set [12] was 2.6 h. Further, in data set [2], the IC50 is 3.5 nM. The Ki in data set [9] stood at 1 nM.
In [10], `C[C@H](NC(=O)c1cccc2c1N(Cc1ccc(Cl)c(Cl)c1)CC2)c1ccc(C(=O)O)cc1` showed a bioavailability of 73%. Also, the Ratio Ki in data set [1] is above 1000; in [3], 241; in data set [4], above 1000; in data set [5] it was above 1000; in data set [6], above 1000; in data set [7], above 1000. Also, the Ratio Ki in data set [8] was found to be 338. Moreover, the clearance in data set [11] is 12 mL/min/kg. In [12], the half-life was 4.8 h. In [2], the IC50 worked out at 1.1 nM. Besides, the Ki in data set [9] is 0.34 nM.
For the compound `C[C@H](NC(=O)c1cccc2c1N(Cc1ccc(Cl)cc1Br)CC2)c1ccc(C(=O)O)cc1`, the Ratio Ki in [1] is above 1000; in [3], 114; in data set [4] it was above 1000; in [5] it was above 1000; in data set [6], above 1000; in [7], above 1000. In addition, the Ratio Ki in data set [8] is above 1000. For the same compound, the IC50 in data set [2] came to 8.3 nM. Further, the Ki in [9] was 2.3 nM.
For `C[C@H](NC(=O)c1cc(F)cc2c1N(Cc1ccc(C(F)(F)F)cc1)CC2)c1ccc(C(=O)O)cc1`, the Ratio Ki in data set [1], in data set [3], in data set [4], in data set [5], in [6] and in data set [7] was above 1000 throughout. For the same compound, the Ratio Ki in data set [8] is above 1000. Also, the IC50 in data set [2] is 2.1 nM. Also, the Ki in [9] was 0.37 nM.
Consider `C[C@H](NC(=O)c1cccc2c1N(Cc1ccc(-c3ccccc3)cc1)CC2)c1ccc(C(=O)O)cc1`, for which the Ratio Ki in data set [1] is above 1000; in data set [3], 57; in data set [4], above 1000; in data set [5], above 1000; in data set [6], above 1000; in data set [7], above 1000. The Ratio Ki in data set [8] was determined as 139. The IC50 in data set [2] worked out at 1.3 nM. The same compound registered a Ki in data set [9] of 0.28 nM.
For `C[C@H](NC(=O)c1cccc2c1N(Cc1ccc(C(=O)O)cc1)CC2)c1ccc(C(=O)O)cc1`, the Ratio Ki was above 1000 in data set [1]; above 73 in data set [3]; above 1000 in data set [4]; above 1000 in data set [5]; above 1000 in data set [6]; above 1000 in data set [7]. Besides, the Ratio Ki in data set [8] was above 179. This compound also gave a Ki in [9] of 54 nM.
Regarding `Cc1ccc(CN2CCc3cccc(C(=O)N[C@@H](C)c4ccc(C(=O)O)cc4)c32)cc1`, the Ratio Ki in data set [1], in data set [3], in data set [4], in data set [5], in data set [6] and in data set [7] was above 1000 in each case. Moreover, the Ratio Ki in data set [8] is above 1000. For the same compound, the IC50 in data set [2] worked out at 5.8 nM. In addition, the Ki in data set [9] is 0.78 nM.
For `C[C@H](NC(=O)c1cccc2c1N(Cc1ccc(C(N)=O)cc1)CC2)c1ccc(C(=O)O)cc1`, the Ratio Ki in [1], in data set [3], in [4], in [5], in data set [6] and in data set [7] was above 1000 in each case. Besides, in data set [8], the Ratio Ki was above 1000. Moreover, the IC50 in data set [2] was 73 nM. In data set [9], this compound had a Ki of 30 nM.
For `C[C@H](NC(=O)c1cccc2c1N(Cc1cccc(C(N)=O)c1)CC2)c1ccc(C(=O)O)cc1`, the Ratio Ki in data set [1] is above 1000; in data set [3], 461; in data set [4], above 1000; in [5], above 1000; in data set [6], above 1000; in data set [7], above 1000. In addition, the Ratio Ki in data set [8] stood at 582. The IC50 in [2] amounted to 72 nM. This compound returned a Ki in data set [9] of 30 nM.
As to `C[C@H](NC(=O)c1cccc2c1N(Cc1ccc(OC(F)(F)F)cc1)CC2)c1ccc(C(=O)O)cc1`, the Ratio Ki in data set [1] was above 1000; in data set [3] it was 880; in [4], above 1000; in [5], above 1000; in data set [6], above 1000; in data set [7] it was above 1000. In data set [8], the Ratio Ki was found to be 687. Besides, the IC50 in [2] came to 2.8 nM. Also, the affinity in [9] corresponds to a Ki of 1.5 nM.
Turning to `C[C@H](NC(=O)c1cc(Cl)cc2c1N(Cc1ccc(C(F)(F)F)cc1)CC2)c1ccc(C(=O)O)cc1`, the Ratio Ki in data set [1] is above 1000; in data set [3] it was 670; in data set [4] it was above 1000; in data set [5], above 1000; in data set [6], above 1000; in [7], above 1000. Besides, in data set [8], the Ratio Ki stood at 647. Further, the IC50 in data set [2] is 2.2 nM. The compound further displayed a Ki in [9] of 0.4 nM.

For orientation: IC50 means the concentration that gives 50% inhibition. One may read the Ki as a dissociation constant, usually derived from enzyme kinetics or from competition with a known ligand. Usually bioavailability stands for the share of a dose that reaches the circulation, judged against a reference dose that is usually intravenous. A higher bioavailability goes with good availability. For orientation: half-life means how long it takes for the measured level to halve. Low readings indicate fast loss, high ones slow loss.
